From article PMC4935662 (Molecular pharmaceutics, 2016)

Columns and labels:
[1] = cited from earlier work
[2] = test system: blood-brain barrier (BBB); test: In situ rat brain perfusion of Gd-DTPA, quantitative T1 mapping MRI; type: in vivo, Sprague-Dawley rats; details: Gd-DTPA 0.6 mmol/kg, brain-ventral
Summary of the method: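 Adult male Sprague-Dawley rats (250–350 g). A 10-sec saline post-perfusion wash followed. Sacrificed animals underwent quantitative T1 mapping MRI at room temperature; R1 = 1/T1 was taken per brain region.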

[3] = single administration at 1.0 mmol/kg in rats; cited from earlier work
[4] = test system: blood-brain barrier (BBB); details: cited from earlier work

CC[C@@]1(O)C(=O)OCc2c1cc1n(c2=O)Cc2cc3ccccc3nc2-1 [CPT, camptothecin]
time of conversion to the CPT-carboxylate form ([1]; phosphate-buffered saline solution containing 4% human plasma): 11 min | pH below which the lactone group is stable ([1]; undergoes lactone hydrolysis to CPT-carboxylate at pH 7.4, no reference given): < 5.5

O=C([O-])CN(CCN(CC(=O)[O-])CC(=O)O)CCN(CC(=O)[O-])CC(=O)O.[Gd+3] [Gd-DTPA, gadolinium-diethylenetriaminepentaacetate]
R1 values, Gd-DTPA in presence of HAV6 compared to Gd-DTPA and vehicle ([2]; HAV6 1.0 mM, olfactory bulb, hippocampus, cerebellum, deep-rostral, deep-caudal regions): more significantly increased R1 values | R1 values, Gd-DTPA and vehicle compared to vehicle only ([2]; cortex, deep-caudal): increased R1 values | tolerability / organ toxicity [3]: well tolerated without any organ toxicity

Ac-SHAVSS-NH2 [HAV6, Ac-SHAVSS-NH2]
brain delivery of IRdye 800cw-PEG delivered 1 h after administration of peptide ([4]; 25 kDa IRdye 800cw-PEG): no enhancement of brain delivery | duration of BBB opening ([4]; Balb/c mice): less than 1 h
